High-throughput results (PubChem)
CHRM4 antagonist – CHRM4 antagonism in calcium assay | P08173 | CHO-hM4 cells, ACh EC80, Fluo-8 calcium fluorescence | inhibition, % at 3 µM | hit rate 0.73% among 360,000 | AID 624125;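 active = inhibition above its plate's cutoff, the mean inhibition of sample wells plus 3 SD, cut at about 27% in these data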;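 note: 0% = acetylcholine EC80 with DMSO and 100% = DMSO without agonist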
CHRM5 agonist – agonists of human muscarinic M5 receptor (CHRM5); CHO-K1 hM5 cells, Fluo-8 calcium fluorescence; 0% DMSO wells, 100% maximal acetylcholine response; activation, % at 3 µM; hit rate 0.19% among 360,000; AID 624037;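 active = activation above the run's mean over test compounds plus 3 SD, cut at about 23% in these data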;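 note: signal is peak over basal fluorescence ratio across the kinetic read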
Target sequence (P08912 whole entry, looked up): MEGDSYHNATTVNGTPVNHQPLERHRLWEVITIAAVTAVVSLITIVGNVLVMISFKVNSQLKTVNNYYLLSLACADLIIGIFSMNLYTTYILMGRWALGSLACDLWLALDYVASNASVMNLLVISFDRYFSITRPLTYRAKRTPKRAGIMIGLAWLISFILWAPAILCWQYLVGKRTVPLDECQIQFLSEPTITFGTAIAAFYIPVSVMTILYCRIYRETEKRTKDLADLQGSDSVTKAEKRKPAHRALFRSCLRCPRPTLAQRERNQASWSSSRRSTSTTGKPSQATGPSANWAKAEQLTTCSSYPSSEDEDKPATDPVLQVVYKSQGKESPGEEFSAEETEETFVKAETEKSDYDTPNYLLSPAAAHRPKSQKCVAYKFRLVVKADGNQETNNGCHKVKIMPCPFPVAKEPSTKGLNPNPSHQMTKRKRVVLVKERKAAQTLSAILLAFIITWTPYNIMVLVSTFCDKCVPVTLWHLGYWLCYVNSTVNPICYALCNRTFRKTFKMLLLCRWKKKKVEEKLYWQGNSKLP
CHRM4 PAM – potentiates acetylcholine response at human M4 receptor | P08173 | CHO-K1 hM4/Gqi5, Fluo-8 calcium fluorescence, ACh EC20; 0% = ACh EC20, 100% = maximal ACh | activation, % at 3 µM | hit rate 0.4% among 360,000;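 active = activation above its plate's cutoff, the mean activation of sample wells plus 3 SD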
CHRM5 PAM – CHRM5 positive allosteric modulation; CHO-K1 hM5, Fluo-8 calcium, ACh EC20 PAM; 0% = ACh EC20, 100% = ACh EC100; activation, % at 3 µM; AID 624038; hit rate 0.3% among 360,000;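 active = activation above the run cutoff, the mean activation of all test compounds plus 3 SD, cut at about 18% in these data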
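Assay system: CHO-K1 hM5 cells / Incubation: Fluo-8 loading 80 min at 37 °C plus 30 min room temperature / Technique: Fluo-8 calcium dye fluorescence, kinetic read / Repeats: single replicate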
M4 ag – CHRM4 agonism in calcium assay. activation, % at 3 µM. CHO-K1 hM4/Gqi5, Fluo-8 calcium fluorescence; vehicle 0%, full acetylcholine response 100%. hit rate 0.14% among 360,000. P08173. AID 624127;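 active = activation above the run mean over all test wells plus 3 SD, cut at about 32% in these data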;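 note: peak over basal fluorescence ratio per well then scaled between controls; 0% = DMSO wells and 100% = acetylcholine at EC100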
M5 antag – blocks acetylcholine activation of human M5 receptor | P08912 | CHO-hM5 cells, Fluo-8 calcium fluorescence, ACh EC80 | inhibition, % at 3 µM | hit rate 0.59% among 360,000 | AID 624040;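 active = inhibition above a per-plate cutoff, the mean of that plate's test compounds plus 3 SD, cut at about 27% in these data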;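 note: 0% = acetylcholine EC80 with DMSO and 100% = DMSO without agonist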
An asterisk follows results filed as active. The list is not random: actives were taken first. Their share in the collection is about 1.8%.

SMILES	CHRM4 antagonist	CHRM5 agonist	CHRM4 PAM	CHRM5 PAM	M4 ag	M5 antag
Cc1cccc(NC(=O)c2oc3ccc(S(=O)(=O)N4CCOCC4)cc3c2C)c1C	29*	1	-20	-19	18	11
CCn1c(=NC(=O)C2COc3ccccc3O2)sc2c(OC)ccc(OC)c21 (centres undefined)	36*	-2	-21	-3	-2	5
CCN1C(=O)[C@@H]2Cc3c([nH]c4ccccc34)C(c3ccc(OC)cc3)N2C1=S (some centres undefined)	34*	-1	-17	-18	18	29*
CC(C)S(=O)(=O)NC(=O)C1(C)CCN1C(=O)Cc1ccccc1 (centres undefined)	1	-1	-1	-5	1	29*
CCOC(=O)CC1(C)Oc2cc(Cl)ccc2N1S(=O)(=O)c1ccc(C)cc1 (centres undefined)	24	-5	-16	-19	-1	31*
CNc1cc(-c2ccc(CC#N)cc2)ncn1	-4	-2	-1	-4	2	-2
CC(C)(O)C#Cc1ccc(CN2CCN(C3CCCC3)C(CCO)C2)cc1 (centres undefined)	28*	-15	-44	7	1	-2
CCOC(=O)C1=C(COC(=O)CNS(=O)(=O)c2ccc(C)c(C)c2)NC(=O)NC1C (centres undefined)	0	1	-3	-1	3	-3
O=C(CCC(=O)c1ccc(Cl)cc1)OCc1nc2ccsc2c(=O)[nH]1	-10	5	2	-2	3	1
O=c1cccc(-c2ccccc2)[nH]1	-12	-3	4	30*	1	-12
CCN1/C(=C/c2ccc3cccc(C)c3[n+]2CC)Sc2ccccc21	31*	6	-8	-7	10	27*
CSc1ncc2[nH]c(C(O)c3ccccc3)nc2n1 (centres undefined)	-10	6	18*	-11	10	17
Cn1cccc1C(=O)NCc1ccc(S(N)(=O)=O)cc1	2	-4	0	-3	2	5
O=C(Nc1ccccc1-c1nc2ccccc2[nH]1)c1ccc(N2C(=O)CCC2=O)cc1	5	2	-4	-14	6	27*
O=C(CCCCCn1c(=S)[nH]c2ccc(Br)cc2c1=O)NCC1CCCO1 (centres undefined)	3	2	3	-4	1	3
O=C(CCC1CCN(Cc2nccs2)CC1)Nc1ccccc1	-10	-1	0	-9	1	29*
O=C(N/N=C/c1ccc(O)cc1)c1ccc(COc2cc(Cl)ccc2Cl)o1	20	35*	-9	-6	25	12
CCCCN1C2=C(C(=O)CC(C)(C)C2)C(c2ccccc2)C2=C1c1ccccc1C2=O (centres undefined)	-14	-3	7	-3	2	1
O=c1[nH]c(C2CCN(S(=O)(=O)c3ccc(S(=O)(=O)NC4CC4)cc3)CC2)nc2c1nnn2Cc1ccc(F)cc1	18	-5	-20	-2	2	11
CCC(C)NC(=O)C1c2ccccc2C(=O)N1Cc1ccccc1OC (centres undefined)	-8	3	11	30*	0	-12
Cc1ccccc1C(=O)Nc1ccccc1C(=O)N/N=C\c1ccco1	-17	0	31*	-3	2	-8
COc1ccc(N=C2S/C(=C\c3ccc(OCC(=O)O)cc3)C(=O)N2CCc2c[nH]c3ccccc23)cc1	-8	8	-6	-11	2	-6
CCOc1ccc(NC(=O)c2cc3c(=O)n(C)c4ccccc4c3n2C)cc1	-1	4	3	0	1	-2
CN1C[C@@H]2[C@@H]3C(=O)N(Cc4ccccc4)C(=O)[C@@H]3[C@](Cc3ccccc3)(C1=O)N2C(=O)c1ccc(Cl)cc1	2	3	-2	-5	6	9
CC(C)N(C(=O)COC(=O)c1cc(Cl)cc(Cl)c1N)C(C)C	11	-7	-11	-15	-3	27*
COC(=O)c1ccc(C2SCC(=O)N2Cc2ccccc2)cc1 (centres undefined)	3	-1	-10	-5	8	4
CCOc1ccc(S(=O)(=O)NCCC(=O)NC2CCN(Cc3ccccc3)CC2)cc1	-5	-3	3	0	1	-2
